Results as given in ChEMBL document CHEMBL1275390, “Synthesis and discovery of water-soluble microtubule targeting agents that bind to the colchicine site on tubulin and circumvent Pgp mediated resistance” (J Med Chem, 2010).
Calls of active or inactive are those of the source. The rule behind the calls is not given here.

Experiments:
HeLa [1] = assay: Relative resistance, ratio of IC50 for human HeLa cells expressing tubulin 3beta to IC50 for human HeLa cells; format: functional
HeLa [2] = assay: Antiproliferative activity against human HeLa cells expressing tubulin 3beta by sulforhodamine B assay; format: functional, cell-based
SK-OV-3 [3] = assay: Relative resistance, ratio of IC50 for human SKOV3 cells expressing MDR1-6/6 to IC50 for human SKOV3 cells; format: functional
Method in brief: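 Relative resistance (Rr) is the SRB-derived IC50 in Pgp-overexpressing, MDR-1-transduced SK-OV-3 MDR-1-6/6 cells divided by the IC50 in parental SK-OV-3 cells.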

SK-OV-3 [4] = assay: Antiproliferative activity against human SKOV3 cells by sulforhodamine B assay; format: functional, cell-based
Method in brief: (§1)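 Antiproliferative read-out by sulforhodamine B assay. HeLa and SK-OV-3 cells were from ATCC; SK-OV-3 MDR-1-6/6 is the Pgp-overexpressing, MDR-1-transduced isogenic partner of the parental line. Each IC50 is the mean of at least 3 independent experiments, with triplicate points in each.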

SK-OV-3 [5] = assay: Antiproliferative activity against human SKOV3 cells expressing MDR1-6/6 by sulforhodamine B assay; format: functional, cell-based; method in brief: as §1
HeLa [6] = assay: Antiproliferative activity against human HeLa cells by sulforhodamine B assay; format: functional, cell-based; method in brief: as §1
MDA-MB-435 [7] = assay: Antiproliferative activity against human MDA-MB-435 cells by sulforhodamine B assay; format: functional, cell-based
Method in brief: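 SRB assay against cancer cells obtained from ATCC (MDA-MB-435, HeLa). IC50 is the concentration giving 50% inhibition of proliferation, taken as the mean of at least 3 independent experiments, each run in triplicate points.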

SN12C = assay: Growth inhibition of human SN12C cells by sulforhodamine B assay; format: functional
OVCAR-4 = assay: Growth inhibition of human OVCAR4 cells by sulforhodamine B assay; format: functional
NCI-H226 = assay: Growth inhibition of human NCI-H226 cells by sulforhodamine B assay; format: functional
CCRF-CEM = assay: Growth inhibition of human CCRF-CEM cells by sulforhodamine B assay; format: functional
MDA-MB-435 [8] = assay: Growth inhibition of human MDA-MB-435 cells by sulforhodamine B assay; format: functional
LOX IMVI = assay: Growth inhibition of human LOXIMVI cells by sulforhodamine B assay; format: functional
HCC 2998 = assay: Growth inhibition of human HCC2998 cells by sulforhodamine B assay; format: functional
NCI-H522 = assay: Growth inhibition of human NCI-H522 cells by sulforhodamine B assay; format: functional
HOP-62 = assay: Growth inhibition of human HOP62 cells by sulforhodamine B assay; format: functional
OVCAR-3 = assay: Growth inhibition of human OVCAR-3 cells by sulforhodamine B assay; format: functional
SNB-75 = assay: Growth inhibition of human SNB75 cells by sulforhodamine B assay; format: functional
HL-60(TB) = assay: Growth inhibition of human HL-60(TB) cells by sulforhodamine B assay; format: functional
UO-31 = assay: Growth inhibition of human UO31 cells by sulforhodamine B assay; format: functional
SK-OV-3 [9] = assay: Growth inhibition of human SKOV3 cells by sulforhodamine B assay; format: functional
MCF7 = assay: Growth inhibition of human MCF7 cells by sulforhodamine B assay; format: functional
OVCAR-8 = assay: Growth inhibition of human OVCAR8 cells by sulforhodamine B assay; format: functional
MDA-MB-468 = assay: Growth inhibition of human MDA-MB-468 cells by sulforhodamine B assay; format: functional
MDA-MB-435 [10] = assay: Cell cycle arrest in human MDA-MB-435 cells assessed as mitotic accumulation at 850 nM after 24 hrs using propidium iodide staining by flow cytometry; format: functional, cell-based
Method in brief: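 Cells were then harvested, stained with Krishan's reagent (propidium iodide) and analysed by flow cytometry. Data are plotted as propidium iodide intensity versus number of events.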

RXF 393 = assay: Growth inhibition of human RXF393 cells by sulforhodamine B assay; format: functional
NCI-H322M = assay: Growth inhibition of human NCI-H322M cells by sulforhodamine B assay; format: functional
DU-145 = assay: Growth inhibition of human DU145 cells by sulforhodamine B assay; format: functional
MDA-MB-231 = assay: Growth inhibition of human MDA-MB-231 cells by sulforhodamine B assay; format: functional
NCI-H460 = assay: Growth inhibition of human NCI-H460 cells by sulforhodamine B assay; format: functional
TK-10 = assay: Growth inhibition of human TK10 cells by sulforhodamine B assay; format: functional
MDA-MB-435 [11] = assay: Cell cycle arrest in human MDA-MB-435 cells assessed as formation of aberrant mitotic spindles at 850 nM after 24 hrs using propidium iodide staining by flow cytometry; format: functional, cell-based
U-251 = assay: Growth inhibition of human U251 cells by sulforhodamine B assay; format: functional
NCI/ADR-RES = assay: Growth inhibition of human NCI/ADR-RES cells by sulforhodamine B assay; format: functional
HT-29 = assay: Growth inhibition of human HT-29 cells by sulforhodamine B assay; format: functional
SK-MEL-5 = assay: Growth inhibition of human SK-MEL-5 cells by sulforhodamine B assay; format: functional
A498 = assay: Growth inhibition of human A498 cells by sulforhodamine B assay; format: functional
SW-620 = assay: Growth inhibition of human SW620 cells by sulforhodamine B assay; format: functional
A549 = assay: Growth inhibition of human A549 cells by sulforhodamine B assay; format: functional
MOLT-4 = assay: Growth inhibition of human MOLT4 cells by sulforhodamine B assay; format: functional
786-0 = assay: Growth inhibition of human 786-0 cells by sulforhodamine B assay; format: functional
Bos taurus = species: Bos taurus; assay: Displacement of [3H]colchicine from bovine brain tubulin at 5 uM after 10 mins
KM12 = assay: Growth inhibition of human KM12 cells by sulforhodamine B assay; format: functional
SF-539 = assay: Growth inhibition of human SF539 cells by sulforhodamine B assay; format: functional
SK-MEL-2 = assay: Growth inhibition of human SK-MEL-2 cells by sulforhodamine B assay; format: functional
SK-MEL-28 = assay: Growth inhibition of human SK-MEL-28 cells by sulforhodamine B assay; format: functional
HOP-92 = assay: Growth inhibition of human HOP92 cells by sulforhodamine B assay; format: functional
SNB-19 = assay: Growth inhibition of human SNB19 cells by sulforhodamine B assay; format: functional
EKVX = assay: Growth inhibition of human EKVX cells by sulforhodamine B assay; format: functional
[12] = Growth inhibition of human Hs 578T cells by sulforhodamine B assay; format: functional
HCT-15 = assay: Growth inhibition of human HCT15 cells by sulforhodamine B assay; format: functional
SF-295 = assay: Growth inhibition of human SF295 cells by sulforhodamine B assay; format: functional
NCI-H23 = assay: Growth inhibition of human NCI-H23 cells by sulforhodamine B assay; format: functional
M14 = assay: Growth inhibition of human M14 cells by sulforhodamine B assay; format: functional
COLO 205 = assay: Growth inhibition of human COLO205 cells by sulforhodamine B assay; format: functional
UACC-62 = assay: Growth inhibition of human UACC62 cells by sulforhodamine B assay; format: functional
K562 = assay: Growth inhibition of human K562 cells by sulforhodamine B assay; format: functional
SF-268 = assay: Growth inhibition of human SF268 cells by sulforhodamine B assay; format: functional
IGROV-1 = assay: Growth inhibition of human IGROV1 cells by sulforhodamine B assay; format: functional
OVCAR-5 = assay: Growth inhibition of human OVCAR5 cells by sulforhodamine B assay; format: functional
ACHN = assay: Growth inhibition of human ACHN cells by sulforhodamine B assay; format: functional
PC-3 = assay: Growth inhibition of human PC3 cells by sulforhodamine B assay; format: functional
SR = assay: Growth inhibition of human SR cells by sulforhodamine B assay; format: functional

`COc1cc2c(cc1O)CC[C@@H]1[C@@H]2CC[C@]2(C)[C@@H](O)CC[C@@H]12` [2-METHOXYESTRADIOL] gave a Ratio (HeLa [1]) of 1, an IC50 (HeLa [2]) of 586 nM and a Ratio (SK-OV-3 [3]) of 2.6. The IC50 (SK-OV-3 [4]) was 867 nM and the IC50 (SK-OV-3 [5]) was 2270 nM.
With `COc1ccc(/C=C\c2cc(OC)c(OC)c(OC)c2)cc1OP(=O)(O)O` [FOSBRETABULIN] the Ratio (HeLa [1]) was 1.2, the IC50 (HeLa [2]) was 5.7 nM and the Ratio (SK-OV-3 [3]) was 1.5. It also gave an IC50 (SK-OV-3 [4]) of 4.5 nM, an IC50 (SK-OV-3 [5]) of 6.6 nM and an IC50 (HeLa [6]) of 4.7 nM.
`COc1ccc(Nc2[nH]c(C)nc3nccc2-3)cc1` showed an IC50 (MDA-MB-435 [7]) of over 10000 nM.
In the case of `COc1ccc(N(C)c2nc(C)nc3[nH]ccc23)cc1`, the GI50 (SN12C) is reported as 854 nM, the GI50 (OVCAR-4) is reported as 7730 nM and the GI50 (NCI-H226) is reported as 623 nM. For the same molecule, the GI50 (CCRF-CEM) was 315 nM, the GI50 (MDA-MB-435 [8]) was 44.2 nM and the GI50 (LOX IMVI) was 407 nM. For the same molecule, the GI50 (HCC 2998) was 271 nM, the GI50 (NCI-H522) was 40.2 nM and the GI50 (HOP-62) was 291 nM. The GI50 (OVCAR-3) was 192 nM, the GI50 (SNB-75) was 185 nM and the GI50 (HL-60(TB)) was 190 nM. The GI50 (UO-31) was 307 nM, the GI50 (SK-OV-3 [9]) was 248 nM and the GI50 (MCF7) was 314 nM. The GI50 (OVCAR-8) was 639 nM, the GI50 (MDA-MB-468) was 208 nM and the Activity (MDA-MB-435 [10]) was “Active”. It also gave an IC50 (HeLa [2]) of 186 nM, a GI50 (RXF 393) of 226 nM and a GI50 (NCI-H322M) of 428 nM. The GI50 (DU-145) was 269 nM, the GI50 (MDA-MB-231) was 1260 nM and the GI50 (NCI-H460) was 351 nM. The GI50 (TK-10) was 390 nM, the Activity (MDA-MB-435 [11]) was “Active” and the GI50 (U-251) was 440 nM. It also gave a GI50 (NCI/ADR-RES) of 164 nM, a GI50 (HT-29) of 279 nM and a GI50 (SK-MEL-5) of 177 nM. It also gave a GI50 (A498) of 198 nM, a GI50 (SW-620) of 246 nM and a GI50 (A549) of 723 nM. The GI50 (MOLT-4) was 503 nM, the GI50 (786-0) was 433 nM and the IC50 (SK-OV-3 [4]) was 278 nM. The inhibition (Bos taurus) was 70%, the GI50 (KM12) was 181 nM and the GI50 (SF-539) was 288 nM. The GI50 (SK-MEL-2) was 251 nM, the GI50 (SK-MEL-28) was 603 nM and the GI50 (HOP-92) was 4800 nM. For the same molecule, the GI50 (SNB-19) was 612 nM, the GI50 (EKVX) was 875 nM and the GI50 [12] was 249 nM. The GI50 (HCT-15) was 275 nM, the GI50 (SF-295) was 269 nM and the GI50 (NCI-H23) was 438 nM. It also gave a GI50 (M14) of 218 nM, a GI50 (COLO 205) of 243 nM and a GI50 (UACC-62) of 625 nM. It also gave a GI50 (K562) of 179 nM, a GI50 (SF-268) of 449 nM and an IC50 (SK-OV-3 [5]) of 435 nM. For the same molecule, the GI50 (IGROV-1) was 340 nM, the GI50 (OVCAR-5) was 1670 nM and the GI50 (ACHN) was 556 nM. For the same molecule, the GI50 (PC-3) was 509 nM, the GI50 (SR) was 87.6 nM and the IC50 (HeLa [6]) was 270 nM.
`COc1ccc(Nc2nc(C)nc3c2CC(C)C3)cc1` (racemic) gave an IC50 (MDA-MB-435 [7]) of over 10000 nM.
